Compounds with a hit are over-represented: about 1.8% of the library has one in this group of screens.
MC4R ag barr = MC4R agonists recruiting beta-arrestin, primary screen, cell-based, luminescence, agonist arm of biased-ligand search. Melanocortin receptor 4 (Homo sapiens), P32245. actives 0.98% (n = 360,000). U2OS MC4R beta-arrestin complementation; percent of melanotan II response, DMSO zero. activation, % at 8.9 µM;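 active = activation above a per-plate cutoff, the mean activation of sample wells on that plate plus 3 SD, cut at about 8% in these data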
TLR4-MyD88 BLA = inhibitors of TLR4-MyD88 association in cells, primary screen, cell-based, HeLa CL3-4, BLA complementation, FRET ratio; Toll-like receptor 4 (Homo sapiens) + Myeloid differentiation primary response protein …; HeLa CL3-4 TLR4/MyD88 BLA complementation; inhibition, % at 8.4 µM; actives 0.18% (n = 200,000); AID 861, 2007; in the data active = inhibition above about 25%;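 note: 0% = vehicle and 100% = reference inhibitor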
TLR9-MyD88 block = inhibitors of TLR9-MyD88 association in cells, primary screen, cell-based, CHO, BLA complementation, fluorescence; Toll-like receptor 9 (Homo sapiens) + Myeloid differentiation primary response protein …; actives 0.21% (n = 340,000); inhibition, % at 4.98 µM; CCF4 FRET ratio;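 active = inhibition above the mean over all tested compounds plus 3 SD, cut at about 21% in these data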;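 note: 0% = DMSO only wells and 100% = clavulanate BLA inhibitor control wells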
Target sequence (Q99836 whole entry, looked up): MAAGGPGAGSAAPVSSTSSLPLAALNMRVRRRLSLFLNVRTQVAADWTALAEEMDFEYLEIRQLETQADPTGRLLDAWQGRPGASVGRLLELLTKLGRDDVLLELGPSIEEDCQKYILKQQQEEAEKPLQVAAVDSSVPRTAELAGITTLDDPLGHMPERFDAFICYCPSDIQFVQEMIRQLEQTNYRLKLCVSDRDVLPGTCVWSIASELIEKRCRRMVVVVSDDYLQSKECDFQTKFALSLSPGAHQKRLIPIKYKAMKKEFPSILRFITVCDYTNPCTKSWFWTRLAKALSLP
Target sequence (Q9NR96 whole entry, looked up): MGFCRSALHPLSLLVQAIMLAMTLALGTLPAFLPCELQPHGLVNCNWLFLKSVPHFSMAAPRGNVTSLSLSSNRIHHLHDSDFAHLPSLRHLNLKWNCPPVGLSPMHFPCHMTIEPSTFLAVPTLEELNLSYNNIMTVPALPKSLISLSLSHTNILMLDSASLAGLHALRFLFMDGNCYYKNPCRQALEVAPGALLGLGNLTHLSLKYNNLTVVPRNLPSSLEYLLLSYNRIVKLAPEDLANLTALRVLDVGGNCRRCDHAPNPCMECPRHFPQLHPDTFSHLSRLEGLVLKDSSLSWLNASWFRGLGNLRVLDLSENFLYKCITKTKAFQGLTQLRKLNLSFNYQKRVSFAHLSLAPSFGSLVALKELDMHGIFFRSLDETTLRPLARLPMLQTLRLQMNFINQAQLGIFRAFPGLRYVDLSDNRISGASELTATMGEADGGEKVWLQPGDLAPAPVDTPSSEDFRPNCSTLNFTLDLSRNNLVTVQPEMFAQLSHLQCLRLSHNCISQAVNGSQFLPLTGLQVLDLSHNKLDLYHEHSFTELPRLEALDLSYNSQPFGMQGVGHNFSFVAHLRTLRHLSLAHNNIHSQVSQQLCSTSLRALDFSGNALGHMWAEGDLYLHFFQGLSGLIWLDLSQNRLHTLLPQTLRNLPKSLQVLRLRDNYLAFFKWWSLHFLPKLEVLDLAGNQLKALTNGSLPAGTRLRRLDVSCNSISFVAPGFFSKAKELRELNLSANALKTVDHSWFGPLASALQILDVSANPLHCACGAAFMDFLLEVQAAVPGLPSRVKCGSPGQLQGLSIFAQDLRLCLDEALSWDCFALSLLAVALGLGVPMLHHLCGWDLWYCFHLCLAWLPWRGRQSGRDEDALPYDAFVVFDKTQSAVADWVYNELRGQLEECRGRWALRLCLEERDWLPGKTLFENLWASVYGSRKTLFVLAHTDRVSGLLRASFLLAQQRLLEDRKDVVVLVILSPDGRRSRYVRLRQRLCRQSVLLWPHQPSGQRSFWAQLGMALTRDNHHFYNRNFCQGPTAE
NOD2 RIPK2 PPI = NOD2-RIPK2 binding disruptors in cells, primary screen, fluorescence, CHO cells, BLA complementation | actives 0.38% (n = 360,000) | inhibition, % at 4.98 µM | CCF4 ratio | Receptor-interacting serine/threonine-protein kinase 2 (Homo sapiens), O43353 | AID 624267, 2012; in the data active = inhibition above about 21%;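 note: 0% = vehicle only and 100% = reference blocker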
MC4R antagonist = MC4R antagonists of cAMP signaling, primary screen, cell-based, TR-FRET, antagonist arm of biased-ligand search; MC4R-expressing cells, MTII-stimulated cAMP, LANCE TR-FRET; inhibition, % at 6.5 µM; actives 0.48% (n = 360,000); AID 540295, 2011;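 active = inhibition above its plate's cutoff, the mean of tested wells on that plate plus 3 SD, cut at about 29% in these data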;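 note: 0% = Melanotan II alone and 100% = Melanotan II plus saturating MCL0020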
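System: U2OS cells stably expressing human melanocortin 4 receptor (MC4R). Reagent: Melanotan II challenge after compound preincubation. Doses: 6.5 µM. Times: 30-min compound, 1-h challenge, 1-h detection, room temperature. Measured by: TR-FRET with Eu-cAMP and labeled anti-cAMP, 671 nm. Replicates: singlicate.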
NOD2 RIPK2 conf = NOD2-RIPK2 binding disruptors, retest, confirmation, fluorescence, CHO cells, BLA complementation, triplicate; actives 70% (n = 1,200); shares compounds with NOD2 RIPK2 PPI; inhibition, % at 4.98 µM; CCF4 FRET;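 active = mean inhibition across replicates above a set limit taken from the earlier primary screen, cut at about 21% in these data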;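 note: 0% = DMSO-only wells and the high end = clavulanate BLA-blocked wells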
NOD2 BLA counter = counter-screen for NOD2-RIPK2 interaction inhibitors: BLA reporter; AID 624371; CHO BLA reporter, CCF4 FRET ratio, counterscreen; inhibition, % at 4.98 µM; actives 57% (n = 1,200); shares compounds with NOD2 RIPK2 PPI;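 active = mean inhibition above the low-control mean inhibition plus three low-control SD, cut at about 11% in these data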;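 note: 0% = DMSO only wells and 100% = clavulanate high control wells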
* = called active by the depositor; nt = no result shown.

SMILES	MC4R ag barr	TLR4-MyD88 BLA	TLR9-MyD88 block	NOD2 RIPK2 PPI	MC4R antagonist	NOD2 RIPK2 conf	NOD2 BLA counter
O=C1NC2C(O)C(O)C(O)C(O)C2c2cc3c(c(O)c21)OCO3 (stereo unspecified)	-0.8	nt	3.6	22.1*	6.6	29.0*	-1.8
C[n+]1c(-c2ccccc2)c2cc(N)ccc2c2ccc(N)cc21	-0.7	nt	11.3	27.8*	-34.3	-0.7	-2.6
CC(=O)OCC12CC(OC(=O)CC(C)C)C(C)=CC1OC1C(O)C(OC(C)=O)C2(C)C12CO2 (stereo unspecified)	-1.3	nt	-10.1	22.9*	-3.1	23.2*	-7.3
C[C@]12CCC3C(CC[C@H]4C[C@H](O)CC[C@]34C)C1C[C@H](O)[C@@H]2O (stereo partly specified)	-0.3	nt	-7.6	-1.1	12.6	nt	nt
COc1cc(/C=C/c2nc3ccccc3c(=O)n2-c2cccc(O)c2)ccc1O	0.2	nt	13.6	21.0*	11.8	5.0	13.6*
COC(=O)[C@@H]1[C@@H](C(=O)OC)C2(c3ccccc3-c3ccccc32)N(c2ccc(Cl)cc2)N1C#N	-1.4	7.7	2.2	71.3*	4.5	67.7*	1.6
CC(=O)O[C@H]1CCC2C3CC[C@H]4[C@@H](O)[C@H](O)CC[C@]4(C)C3CC[C@@]21C (stereo partly specified)	-0.1	nt	-10.7	-13.2	7.2	nt	nt
O=C1NC2C(=CC(O)C(O)C2O)c2cc3c(c(O)c21)OCO3 (stereo unspecified)	-1.6	nt	-1.0	29.9*	-5.5	26.8*	-7.4

Compound activity (PubChem BioAssay)
